# Test results published in ChEMBL document CHEMBL1649111, “Restoration of susceptibility of intracellular methicillin-resistant Staphylococcus aureus to beta-lactams: comparison of strains, cells, and antibiotics” (Antimicrob Agents Chemother, 2008).
# Tests used:
# Staphylococcus aureus [1] = experiment: Antimicrobial activity against intracellular hospital acquired methicillin-resistant Staphylococcus aureus ATCC 33591 infected in human keratinocytes assessed as increase in bacterial count from original inoculum at low compound concentration after 24 hrs at pH 7.4; assay type: functional
# How it was run: (§1)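 Primary human skin keratinocytes or Calu-3 bronchial epithelial cells, given an inoculum of 5 × 10⁷ to 1 × 10⁸ bacteria/ml and 2 h for internalization. Post-phagocytosis load 1.5 × 10⁶ to 3.0 × 10⁶ CFU per mg cell protein. Cloxacillin dose range in mg/liter for 24 h, n = 3. Hill-derived Emin, Emax and EC50; static concentration interpolated.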
# Staphylococcus aureus [2] = experiment: Antimicrobial activity against intracellular hospital acquired methicillin-resistant Staphylococcus aureus ATCC 33591 infected in human keratinocytes assessed as decrease in bacterial count from original inoculum at high compound concentration after 24 hrs at pH 7.4; assay type: functional; how it was run: as §1
# Staphylococcus aureus [3] = experiment: Antimicrobial activity against intracellular hospital acquired methicillin-resistant Staphylococcus aureus ATCC 33591 infected in human keratinocytes assessed as decrease in bacterial growth after 24 hrs at pH 7.4; assay type: functional, organism-based; conditions: ATCC 33591, 24 h; how it was run: as §1
# Staphylococcus aureus [4] = experiment: Antimicrobial activity against intracellular hospital acquired methicillin-resistant Staphylococcus aureus ATCC 33591 infected in human Calu3 cells assessed as decrease in bacterial count from original inoculum at high compound concentration after 24 hrs at pH 7.4; assay type: functional, Calu-3; how it was run: as §1
# Staphylococcus aureus [5] = experiment: Antimicrobial activity against intracellular hospital acquired methicillin-resistant Staphylococcus aureus ATCC 33591 infected in human Calu3 cells assessed as decrease in bacterial growth after 24 hrs at pH 7.4; assay type: functional, organism-based; conditions: ATCC 33591, Calu-3, 24 h; how it was run: as §1
# [6] = Chemical stability of the compound assessed as compound remaining after 24 hrs PBS buffer by HPLC analysis at pH 5.5; assay type: physicochemical; conditions: read-out: Activity
# How it was run: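 Drug at 50 mg/liter initial concentration incubated 24 h at 37°C in buffered medium at pH 7.4 or 5.5. Remaining drug measured by HPLC signal disappearance; mobile phase 25 mM phosphate buffer pH 6.7 with acetonitrile (75:25).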
# Staphylococcus aureus [7] = experiment: Antimicrobial activity against hospital acquired methicillin-resistant Staphylococcus aureus ATCC 33591 infected in human THP-1 cells assessed as increase in bacterial count from original inoculum at low compound concentration after 24 hrs at pH 7.4; assay type: functional
# Staphylococcus aureus [8] = experiment: Bacteriostatic activity against hospital acquired methicillin-resistant Staphylococcus aureus ATCC 33591 infected in human THP-1 cells assessed as decrease in bacterial growth after 24 hrs at pH 7.4; assay type: functional
# How it was run: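 THP-1 macrophages, unactivated, infected with MRSA ATCC 33591. Cloxacillin over a range of extracellular concentrations (mg/liter) with a 24-h exposure. CFU per mg cell protein as change from the original inoculum, n = 3. Hill equation fitted with slope factor 1; static concentration (no change from inoculum) read by graphical interpolation.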
# THP-1 = experiment: Ratio of intracellular to extracellular drug level in human THP1 cells at 250 mg/L after 24 hrs; assay type: ADME, cell-based; conditions: thp-1, 24 h
# How it was run: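 THP-1 cells incubated 24 h at 250 mg/liter extracellular drug. Cell lysates assayed microbiologically with MSSA ATCC 25923; content expressed per mg total protein. Cellular/extracellular ratio calculated assuming cell volume of 5 μl per mg protein.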
# Staphylococcus aureus [9] = experiment: Antimicrobial activity against beta-lactamase negative methicillin-susceptible Staphylococcus aureus ATCC 25923 by broth microdilution method at pH 5.5; assay type: functional
# Staphylococcus aureus [10] = experiment: Antimicrobial activity against hospital acquired methicillin-resistant and vancomycin-intermediate Staphylococcus aureus NRS126 obtained from patient with bloodstream infection by broth microdilution method at pH 5.5; assay type: functional
# Staphylococcus aureus [11] = experiment: Antimicrobial activity against beta-lactamase negative methicillin-susceptible Staphylococcus aureus ATCC 25923 infected in human THP-1 cells assessed as decrease in bacterial count from original inoculum at high compound concentration after 24 hrs at pH 5.5; assay type: functional
# How it was run: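 MSSA ATCC 25923 phagocytized by unactivated THP-1 macrophages; extracellular antibiotic from about 0.01× to 100× the broth MIC at pH 5.5, with gentamicin 0.5 mg/liter to block extracellular growth. CFU per mg cell protein counted at 24 h vs. original inoculum (n = 3). A Hill equation (slope factor 1) gives Emin/Emax, extrapolated to infinitely low/high concentration. Static concentration is read by graphical interpolation.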
# Staphylococcus aureus [12] = experiment: (§2) Antimicrobial activity against hospital acquired methicillin-resistant and vancomycin-intermediate Staphylococcus aureus NRS18 obtained from wound, skin and soft tissue infection of patient infected in human THP-1 cells assessed as decrease in bacterial count from original inoculum at high compound concentration after 24 hrs at pH 5.5; assay type: functional
# How it was run: (§3)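 Bacteria phagocytosed by unactivated human THP-1 macrophages, then incubated 24 h with extracellular antibiotic at about 0.01× to 100× the pH 5.5 broth MIC. CFU per mg cell protein counted against the original inoculum, n = 3. A Hill-equation fit (slope factor 1) gave Emin and Emax, extrapolated to infinitely low and high concentration, and EC50. Static concentration was graphically interpolated.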
# Staphylococcus aureus [13] = experiment: as §2, with “NRS126” for “NRS18”, “bloodstream” for “wound, skin and soft tissue”; assay type: functional; how it was run: as §3
# Staphylococcus aureus [14] = experiment: Antimicrobial activity against Panton-valentine leukocidin positive community acquired methicillin-resistant Staphylococcus aureus N4042228 infected in human THP-1 cells assessed as decrease in bacterial growth after 24 hrs at pH 5.5; assay type: functional, organism-based; conditions: N4042228, THP-1, 24 h; how it was run: as §3
# Staphylococcus aureus [15] = experiment: Bacteriostatic activity against constitutive beta-lactamase negative methicillin-resistant Staphylococcus aureus COL NRS100 infected in human THP-1 cells assessed as decrease in bacterial growth after 24 hrs at pH 5.5; assay type: functional
# How it was run: (§4)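 Human THP-1 macrophages infected with each S. aureus strain. Cloxacillin added extracellularly at about 0.01× to 100× the broth MIC measured at pH 5.5, with gentamicin 0.5 mg/liter to stop extracellular growth. Incubated 24 h. CFU counted per mg cell protein as change from the post-phagocytosis inoculum, n = 3. Emin, Emax and EC50 from a Hill fit; static concentration by graphical interpolation.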
# Staphylococcus aureus [16] = experiment: Bacteriostatic activity against hospital acquired methicillin-resistant Staphylococcus aureus N4120210 infected in human THP-1 cells assessed as decrease in bacterial growth after 24 hrs at pH 5.5; assay type: functional; how it was run: as §4
# Staphylococcus aureus [17] = experiment: Bacteriostatic activity against Panton-valentine leukocidin positive community acquired methicillin-resistant Staphylococcus aureus N4042228 infected in human THP-1 cells assessed as decrease in bacterial growth after 24 hrs at pH 5.5; assay type: functional; how it was run: as §4
# Staphylococcus aureus [18] = experiment: Bacteriostatic activity against hospital acquired methicillin-resistant and vancomycin-intermediate Staphylococcus aureus NRS126 infected in human THP-1 cells assessed as decrease in bacterial growth after 24 hrs at pH 5.5; assay type: functional; how it was run: as §4
# Staphylococcus aureus [19] = experiment: Bacteriostatic activity against hospital acquired methicillin-resistant and vancomycin-intermediate Staphylococcus aureus VRS2 infected in human THP-1 cells assessed as decrease in bacterial growth after 24 hrs at pH 5.5; assay type: functional; how it was run: as §4
# Staphylococcus aureus [20] = experiment: Antimicrobial activity against intracellular hospital acquired methicillin-resistant Staphylococcus aureus ATCC 33591 infected in activated human THP-1 cells assessed as increase in bacterial count from original inoculum at low compound concentration after 24 hrs at pH 7.4; assay type: functional
# How it was run: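 THP-1 cells activated by 24-h culture with phorbol myristate acetate 2 mg/liter, then infected like unactivated THP-1. Cloxacillin dose range in mg/liter for 24 h. CFU per mg cell protein relative to the original inoculum, n = 3. Emin and Emax extrapolated from a Hill fit (slope 1), with EC50 as total drug; static concentration by graphical interpolation.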
smiles,measurement,setting,value
Cc1onc(-c2ccccc2Cl)c1C(=O)N[C@@H]1C(=O)N2[C@@H]1SC(C)(C)[C@@H]2C(=O)O [CLOXACILLIN],log10cfu,Staphylococcus aureus [1],2.06
same,log10cfu,Staphylococcus aureus [2],0.6
same,EC50,Staphylococcus aureus [3],0.39 µg/mL
same,log10cfu,Staphylococcus aureus [4],0.93
same,EC50,Staphylococcus aureus [5],0.39 µg/mL
same,remaining at 24 h,[6],93.3%
same,log10cfu,Staphylococcus aureus [7],2.27
same,Activity,Staphylococcus aureus [8],0.9 mg/L
same,Ratio,THP-1,0.28
same,MIC,Staphylococcus aureus [9],0.06 µg/mL
same,MIC,Staphylococcus aureus [10],0.06 µg/mL
same,log10cfu,Staphylococcus aureus [11],0.77
same,log10cfu,Staphylococcus aureus [12],0.57
same,log10cfu,Staphylococcus aureus [13],0.69
same,EC50,Staphylococcus aureus [14],10.8 ×MIC
same,Activity,Staphylococcus aureus [15],8.31 ×MIC
same,Activity,Staphylococcus aureus [16],35.5 ×MIC
same,Activity,Staphylococcus aureus [17],45.7 ×MIC
same,Activity,Staphylococcus aureus [18],20.9 ×MIC
same,Activity,Staphylococcus aureus [19],8.12 mg/L
same,log10cfu,Staphylococcus aureus [20],2.15
